Reference: ChEMBL document CHEMBL1129598, “Design, synthesis, and in vitro evaluation of cyclic nitrones as free radical traps for the treatment of stroke” (J Med Chem, 1996)
pIC50: −log10 of the molar value.

Assays:
[1] = In vitro inhibition of oxidation of soybean phosphatidylcholine liposomes using lipid peroxidation assay.; format: functional, Glycine max
How it was run: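 Soybean phosphatidylcholine liposomes were oxidised with an Fe²⁺/Fe³⁺ mixture to start peroxidation, with test agent present, and oxidation products were then analysed. A reference cyclic nitrone was run as an internal standard in each experiment. Runs were rejected if its value deviated by more than 15% from its established value.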

[2] = lipophilicity of the compound.; format: physicochemical; conditions: reversed-phase HPLC
How it was run: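 Lipophilicity was measured by reversed-phase HPLC as log k′_w. Samples at 0.5 mg/mL in MeOH were run on a C18 column (15 cm × 4.6 mm, 5 µm). Elution used 32–62% MeOH in pH 7.4 phosphate buffer, at three MeOH levels per compound.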

Row | SMILES | pIC50 [1] | Log K'W [2]
1 | [O-][N+]1=Cc2ccccc2CCC12CCCCC2 | 3.14 | 2.99
2 | CC1(C)Cc2sccc2C=[N+]1[O-] | 2.80 | 1.57
3 | CC1(C)c2cc(O)ccc2C=[N+]1[O-] | 3.09 | 0.68
4 | CC1(C)Cc2c(ccc3ccccc23)C=[N+]1[O-] | 4.00 | 2.67
5 | CC1(C)c2ccccc2C=[N+]1[O-] | 2.87 | 1.61
6 | CC(C)(C)/[N+]([O-])=C/c1ccccc1 | 1.84 | –
7 | COc1ccc2c(c1)C(C)(C)[N+]([O-])=C2 | 3.04 | 1.75
8 | [O-][N+]1=Cc2ccccc2CCC12CCOCC2 | 3.51 | 1.98
9 | CC1(C)Cc2ccccc2C=[N+]1[O-] | 2.78 | 1.9
10 | CC1(C)Cc2ccoc2C=[N+]1[O-] | 2.97 | 1.16

Other lines, results leading:

Row | pIC50 [1] | Log K'W [2] | SMILES
11 | 4.18 | 1.82 | Cc1cc2c(c(C)c1O)CC(C)(C)[N+]([O-])=C2
12 | 2.76 | 1.47 | CC1(C)Cc2ccsc2C=[N+]1[O-]
13 | 4.16 | 2.69 | CC1(C)Cc2ccc3ccccc3c2C=[N+]1[O-]
14 | 4.66 | 2.29 | Cc1cc2c(c(C)c1O)CCC(C)(C)[N+]([O-])=C2
15 | 2.96 | 1.98 | COc1cccc2c1C=[N+]([O-])C2(C)C
16 | 2.91 | 1.65 | [O-][N+]1=Cc2ccccc2CC12CCOCC2
